# M5 antag – human M5 muscarinic receptor antagonists, primary screen, CHO cells, Fluo-8 calcium fluorescence; CHO-hM5 cells, ACh EC80; actives 0.59% (n = 360,000); inhibition, % at 3 µM; Muscarinic acetylcholine receptor M5 (Homo sapiens), P08912;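 active = inhibition above a per-plate cutoff, the mean of that plate's test compounds plus 3 SD, cut at about 27% in these data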;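 also: 0% = acetylcholine EC80 with DMSO and 100% = DMSO without agonist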
# Target sequence (P08912 whole entry, looked up): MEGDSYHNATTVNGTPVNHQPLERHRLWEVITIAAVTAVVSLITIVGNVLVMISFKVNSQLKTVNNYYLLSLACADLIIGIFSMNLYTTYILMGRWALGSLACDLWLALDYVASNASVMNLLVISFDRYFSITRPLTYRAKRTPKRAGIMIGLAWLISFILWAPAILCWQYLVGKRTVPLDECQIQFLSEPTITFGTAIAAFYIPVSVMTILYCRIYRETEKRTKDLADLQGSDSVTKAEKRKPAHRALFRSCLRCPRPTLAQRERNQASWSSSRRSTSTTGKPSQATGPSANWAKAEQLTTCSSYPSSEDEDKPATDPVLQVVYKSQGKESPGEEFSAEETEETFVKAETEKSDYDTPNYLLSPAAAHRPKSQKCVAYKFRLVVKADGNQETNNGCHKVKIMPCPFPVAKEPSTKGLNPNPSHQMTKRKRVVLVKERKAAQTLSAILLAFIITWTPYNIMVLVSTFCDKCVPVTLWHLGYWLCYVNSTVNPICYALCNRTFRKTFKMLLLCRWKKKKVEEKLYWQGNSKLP
# M5 PAM – human M5 muscarinic receptor positive allosteric modulators, primary screen, CHO-K1 cells, Fluo-8 calcium fluorescence | Muscarinic acetylcholine receptor M5 (Homo sapiens), P08912 | CHO-K1 hM5, ACh EC20 PAM; 0% = ACh EC20, 100% = ACh EC100 | activation, % at 3 µM | actives 0.3% (n = 360,000) | AID 624038, 2012;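 active = activation above the run cutoff, the mean activation of all test compounds plus 3 SD, cut at about 18% in these data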
#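 Assay system – human M5 receptor in CHO-K1 cells · Read-out – % activation, ACh-normalized · Technique – Fluo-8 calcium fluorescence · Dosing – single-point, 3 µM nominal · Incubation – Fluo-8 loading 80 min at 37 °C plus 30 min room temperature · Repeats – singlicate, one well per test compound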
# CHRM4 agonist – human M4 muscarinic receptor agonists, primary screen, CHO-K1 cells, Fluo-8 calcium fluorescence | Muscarinic acetylcholine receptor M4 (Homo sapiens), P08173 | CHO-K1 hM4/Gqi5; vehicle 0%, full acetylcholine response 100% | activation, % at 3 µM | actives 0.14% (n = 360,000);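 active = activation above the run mean over all test wells plus 3 SD, cut at about 32% in these data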;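 also: peak over basal fluorescence ratio per well then scaled between controls; 0% = DMSO wells and 100% = acetylcholine at EC100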
# M4 PAM – human M4 muscarinic receptor positive allosteric modulators, primary screen, CHO-K1 cells, Fluo-8 calcium fluorescence; Muscarinic acetylcholine receptor M4 (Homo sapiens), P08173; actives 0.4% (n = 360,000); activation, % at 3 µM; CHO-K1 hM4/Gqi5, ACh EC20; 0% = ACh EC20, 100% = maximal ACh; AID 624126, 2012;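 active = activation above its plate's cutoff, the mean activation of sample wells plus 3 SD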
# CHRM5 agonist – human M5 muscarinic receptor agonists, primary screen, CHO-K1 cells, Fluo-8 calcium fluorescence; AID 624037, 2012; activation, % at 3 µM; Muscarinic acetylcholine receptor M5 (Homo sapiens), P08912; actives 0.19% (n = 360,000); CHO-K1 hM5 cells; 0% DMSO wells, 100% maximal acetylcholine response;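 active = activation above the run's mean over test compounds plus 3 SD, cut at about 23% in these data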;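 also: signal is peak over basal fluorescence ratio across the kinetic read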
# CHRM4 antagonist – human M4 muscarinic receptor antagonists, primary screen, CHO cells, Fluo-8 calcium fluorescence. actives 0.73% (n = 360,000). Muscarinic acetylcholine receptor M4 (Homo sapiens), P08173. inhibition, % at 3 µM. CHO-hM4 cells, ACh EC80;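 active = inhibition above its plate's cutoff, the mean inhibition of sample wells plus 3 SD, cut at about 27% in these data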;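 also: 0% = acetylcholine EC80 with DMSO and 100% = DMSO without agonist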
# Starred values were filed as active, the others as inactive. A selection: hits, their analogues and other compounds. The true share with any hit is near 1.9%.
SMILES,M5 antag,M5 PAM,CHRM4 agonist,M4 PAM,CHRM5 agonist,CHRM4 antagonist
C/C(=N\NC(=O)Nc1ccccc1)c1ccccc1,2.1,0.1,-0.8,7.8,-1.5,-6.9
CSc1ccc(S(=O)(=O)N(CC(=O)NN=C2CCN(C)CC2)c2ccc(C)cc2)cc1,-3.8,23.0*,2.1,17.3,4.8,-8.1
O=C(NC(Cc1c[nH]c2ccccc12)C(=O)N/N=C/c1ccc(Cl)cc1)c1cccs1 (stereo not drawn),26.9*,-15.4,12.8,-11.6,-1.7,8.0
C=CCN(CC=C)C(=O)Nc1ccc2nc(C)sc2c1,-1.7,0.7,2.6,21.2*,1.5,-6.7
CC[C@H](C)[C@H]1CNC(=S)N1CC1CCN(CCCCc2ccccc2)CC1,20.2,-18.4,0.8,-15.1,-3.4,37.3*
CCN1CCN(Cc2ccc(NC(=O)Nc3ccccc3Cl)cc2)CC1,1.6,-5.5,1.2,-2.7,-4.9,-2.9
O=C(c1cccc(-n2cccc2)c1)N1CCN(S(=O)(=O)c2ccccc2)CC1,2.1,-1.0,3.5,-0.2,0.9,-1.2
O=C1CCCCC(=O)N(c2ccccc2)c2ccccc21,-8.5,18.2*,-0.5,6.2,0.9,-0.2
C/C(=N\NC(=O)CNC(=O)C(c1ccccc1)c1ccccc1)c1ccccc1,-3.6,0.4,1.5,-1.1,-1.3,-5.7
CC(=O)c1cccc(NC(=O)C(C)OC(=O)c2cccc(S(=O)(=O)N3CCN(C)CC3)c2)c1 (stereo not drawn),-0.2,-10.8,1.9,1.8,44.5*,-0.6
COc1cccc(NS(=O)(=O)c2ccc(-n3cccn3)cc2)c1,18.2,-14.1,26.4,-11.8,4.2,30.8*
O=C(COC(=O)c1cccs1)NCC1CCCO1 (stereo not drawn),-0.1,1.6,0.4,-2.0,-0.1,9.1
CN(CC(=O)Nc1cccc(F)c1)C(=O)CCC1CCCCC1,-5.9,7.2,1.9,17.8*,1.1,-3.2
Cc1cc2c(OCC(O)CNCc3ccco3)cccc2[nH]1 (stereo not drawn),-3.5,4.0,1.8,-8.0,0.6,7.0
COc1cccc(N=Nc2ccc(O)c3ncccc23)c1,28.4*,-19.4,30.4,-9.2,54.3*,34.1*
CN1CCC(Oc2ccccc2Sc2ccc(C(F)(F)F)cc2)CC1,14.3,-19.9,1.1,-6.1,-8.6,6.0
CCOc1ccc(-c2cc(C(=O)N3CCN(c4ccccn4)CC3)c3ccccc3n2)cc1,-0.8,0.6,7.2,-3.6,1.2,8.7
CCCc1cc(=O)n2[nH]c(NCc3c(Cl)cccc3Cl)nc2n1,-2.0,2.7,-0.4,-0.8,-7.7,14.2
O=C(N=C1N=C2C=CC(Br)=CN2Cc2ccccc21)c1ccc([N+](=O)[O-])cc1[N+](=O)[O-],4.0,0.3,-0.1,12.8,-7.2,-18.7
CC(C)[N+](C)(C)CC#CC(O)(c1ccccc1)c1ccccc1,99.8*,-32.1,0.9,-59.5,-18.4,99.3*
COc1ccc(CN(C)C(=O)[C@H]2O[C@@H](n3cnc4c(N)ncnc43)[C@H](O)[C@@H]2O)cc1OC,-0.7,-2.6,1.2,2.7,1.2,-12.2
Cc1cc(C(=O)COc2ccc(C#N)cc2)c(C)n1-c1ccc2c(c1)OCO2,-0.7,-4.7,2.4,-0.7,-1.2,1.8
CCOC(=O)N1CCN(C(=O)c2cccc(NC3=NC4CS(=O)(=O)CC4S3)c2)CC1 (stereo not drawn),-4.6,2.3,0.1,1.6,2.1,-8.4
C[C@@H](CN1CCC[C@H]1CN1C(N)=NC[C@@H]1Cc1ccccc1)N1C[C@@H](Cc2ccccc2)N(CCc2ccc(Cl)c(Cl)c2)C1=N,38.8*,-39.3,1.0,-16.2,-11.6,18.3

# Screening data: PubChem BioAssay, The Scripps Research Institute Molecular Screening Center
